≈ marks a conversion by molar mass, not a printed value.
Columns and labels:
[1] = tested on: Streptococcus pneumoniae; experiment: Antibacterial activity against Streptococcus pneumoniae M305 overexpressing patA, patB and inactivated patB with single mutation by standardized agar doubling dilution method in presence of 50 uM sodium orthovanadate efflux pump inhibitor; format: functional
Procedure, shortened: (§1)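 MICs determined by BSAC standardized agar doubling dilution. Strains were grown in brain heart infusion broth for 24 h at 37°C in 5% CO2. Inhibitor arms had reserpine at 20 μg/ml or sodium orthovanadate at 50 μM in the agar. Mutants were made by transforming magellan2 insertion amplimers into clinical isolates and selecting on spectinomycin 100 mg/liter, with a no-DNA spontaneous-mutation control.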

[2] = tested on: Streptococcus pneumoniae; experiment: Antibacterial activity against fluoroquinolone, dye-resistant Streptococcus pneumoniae M87 overexpressing patA, patB by standardized agar doubling dilution method in presence of 50 uM sodium orthovanadate efflux pump inhibitor; format: functional
Procedure, shortened: (§2)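 MIC by agar doubling dilution following BSAC guidelines. Strains grown in brain heart infusion broth 24 h at 37°C in 5% CO2. Where an efflux pump inhibitor applies, MIC redetermined with reserpine at 20 μg/ml or sodium orthovanadate at 50 μM. Synergy taken as a fall in MIC of ≥2 dilutions with inhibitor present. Dye resistance defined relative to R6 (both dyes ≥2 dilutions higher).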

[3] = tested on: Streptococcus pneumoniae; experiment: Antibacterial activity against Streptococcus pneumoniae M298 overexpressing patA, patB and inactivated patA with single mutation by standardized agar doubling dilution method in presence of 20 ug/ml reserpine efflux pump inhibitor; format: functional; procedure, shortened: as §1
[4] = tested on: Streptococcus pneumoniae; experiment: Antibacterial activity against Streptococcus pneumoniae M318 overexpressing patA, patB and inactivated patA with single mutation by standardized agar doubling dilution method in presence of 50 uM sodium orthovanadate efflux pump inhibitor; format: functional
Procedure, shortened: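 MICs were determined by BSAC agar doubling dilution in the presence of sodium orthovanadate at 50 μM. Cultures were grown in BHI broth for 24 h at 37°C in 5% CO2, with R6 as control. Synergy was defined as an MIC reduction of ≥2 dilutions with the inhibitor present.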

[5] = tested on: Streptococcus pneumoniae; experiment: Antibacterial activity against Streptococcus pneumoniae M310 overexpressing patA, patB and inactivated patB with single mutation by standardized agar doubling dilution method in presence of 20 ug/ml reserpine efflux pump inhibitor; format: functional; procedure, shortened: as §1
[6] = tested on: Streptococcus pneumoniae; experiment: Antibacterial activity against fluoroquinolone-resistant Streptococcus pneumoniae M100 FQ-R overexpressing patA, patB by standardized agar doubling dilution method in presence of 50 uM sodium orthovanadate efflux pump inhibitor; format: functional
Procedure, shortened: (§3)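 MIC by agar doubling dilution per BSAC guidelines; strains pregrown in brain heart infusion broth 24 h, 37°C, 5% CO2. MICs measured alone and with efflux pump inhibitors reserpine (20 μg/ml) or sodium orthovanadate (50 μM); synergy defined as ≥2-dilution MIC reduction in presence of inhibitor.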

[7] = tested on: Streptococcus pneumoniae; experiment: Antibacterial activity against fluoroquinolone, dye-resistant Streptococcus pneumoniae M50 overexpressing patA, patB by standardized agar doubling dilution method in presence of 50 uM sodium orthovanadate efflux pump inhibitor; format: functional; procedure, shortened: as §2
[8] = tested on: Streptococcus pneumoniae; experiment: Antibacterial activity against Streptococcus pneumoniae M315 overexpressing patA, patB and inactivated patA with single mutation by standardized agar doubling dilution method in presence of 20 ug/ml reserpine efflux pump inhibitor; format: functional; procedure, shortened: as §1
[9] = tested on: Streptococcus pneumoniae; experiment: Antibacterial activity against Streptococcus pneumoniae M304 overexpressing patA, patB and inactivated patA with single mutation by standardized agar doubling dilution method; format: functional; procedure, shortened: as §1
[10] = tested on: Streptococcus pneumoniae; experiment: Antibacterial activity against Streptococcus pneumoniae M307 overexpressing patA, patB and inactivated patB with single mutation by standardized agar doubling dilution method in presence of 50 uM sodium orthovanadate efflux pump inhibitor; format: functional; procedure, shortened: as §1
[11] = tested on: Streptococcus pneumoniae; experiment: Antibacterial activity against Streptococcus pneumoniae M46A overexpressing patA, patB and inactivated patA with single mutation by standardized agar doubling dilution method in presence of 20 ug/ml reserpine efflux pump inhibitor; format: functional
Procedure, shortened: (§4)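 MICs were determined by BSAC agar doubling dilution in the presence of reserpine at 20 μg/ml. Strains were grown in BHI broth for 24 h at 37°C in 5% CO2, with R6 as control. Synergy was defined as an MIC drop of ≥2 dilutions with the inhibitor.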

[12] = tested on: Streptococcus pneumoniae; experiment: Antibacterial activity against Streptococcus pneumoniae M298 overexpressing patA, patB and inactivated patA with single mutation by standardized agar doubling dilution method in presence of 20 ug/ml reserpine efflux pump inhibitor
[13] = tested on: Streptococcus pneumoniae; experiment: Antibacterial activity against Streptococcus pneumoniae M301 overexpressing patA, patB and inactivated patA with single mutation by standardized agar doubling dilution method in presence of 50 uM sodium orthovanadate efflux pump inhibitor; format: functional; procedure, shortened: as §1
[14] = tested on: Streptococcus pneumoniae; experiment: Antibacterial activity against Streptococcus pneumoniae M311 overexpressing patA, patB and inactivated patA with single mutation by standardized agar doubling dilution method in presence of 50 uM sodium orthovanadate efflux pump inhibitor; format: functional; procedure, shortened: as §1
[15] = tested on: Streptococcus pneumoniae; experiment: Antibacterial activity against Streptococcus pneumoniae M86A overexpressing patA, patB and inactivated patA with single mutation by standardized agar doubling dilution method; format: functional
Procedure, shortened: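 MICs were determined by agar doubling dilution following BSAC guidelines, with no efflux inhibitor. Strains were grown in brain heart infusion broth for 24 h at 37°C in 5% CO2. Species identity was confirmed by Gram stain, optochin sensitivity and capsule test. Control strain R6 was tested alongside.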

[16] = tested on: Streptococcus pneumoniae; experiment: Antibacterial activity against Streptococcus pneumoniae M46B overexpressing patA, patB and inactivated patB with single mutation by standardized agar doubling dilution method in presence of 20 ug/ml reserpine efflux pump inhibitor; format: functional; procedure, shortened: as §4
[17] = tested on: Streptococcus pneumoniae; experiment: Antibacterial activity against Streptococcus pneumoniae M305 overexpressing patA, patB and inactivated patB with single mutation by standardized agar doubling dilution method in presence of 20 ug/ml reserpine efflux pump inhibitor; format: functional; procedure, shortened: as §1
[18] = tested on: Streptococcus pneumoniae; experiment: Antibacterial activity against fluoroquinolone-resistant Streptococcus pneumoniae M83 FQ-R overexpressing patA, patB by standardized agar doubling dilution method in presence of 50 uM sodium orthovanadate efflux pump inhibitor; format: functional; procedure, shortened: as §3
[19] = tested on: Streptococcus pneumoniae; experiment: Antibacterial activity against dye-resistant Streptococcus pneumoniae by standardized agar doubling dilution method; format: functional; procedure, shortened: as §2
[20] = tested on: Streptococcus pneumoniae; experiment: Antibacterial activity against Streptococcus pneumoniae M311B overexpressing patA, patB and inactivated patB with single mutation by standardized agar doubling dilution method in presence of 20 ug/ml reserpine efflux pump inhibitor; format: functional; procedure, shortened: as §1
[21] = tested on: Streptococcus pneumoniae; experiment: Antibacterial activity against Streptococcus pneumoniae M319 overexpressing patA, patB and inactivated patB with single mutation by standardized agar doubling dilution method in presence of 20 ug/ml reserpine efflux pump inhibitor; format: functional; procedure, shortened: as §4
[22] = tested on: Streptococcus pneumoniae; experiment: Antibacterial activity against Streptococcus pneumoniae M309 overexpressing patA, patB and inactivated patB with single mutation by standardized agar doubling dilution method in presence of 20 ug/ml reserpine efflux pump inhibitor; format: functional; procedure, shortened: as §1
[23] = tested on: Streptococcus pneumoniae; experiment: Antibacterial activity against fluoroquinolone, dye-resistant Streptococcus pneumoniae M45 overexpressing patA, patB by standardized agar doubling dilution method in presence of 20 ug/ml reserpine efflux pump inhibitor; format: functional; procedure, shortened: as §2
[24] = tested on: Streptococcus pneumoniae; experiment: Antibacterial activity against fluoroquinolone-resistant Streptococcus pneumoniae M83 FQ-R overexpressing patA, patB by standardized agar doubling dilution method in presence of 20 ug/ml reserpine efflux pump inhibitor; format: functional
Procedure, shortened: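 Clinical S. pneumoniae isolates grown in BHI broth 24 h at 37°C in 5% CO2. MICs by agar doubling dilution per BSAC guidelines, alone or with efflux inhibitor reserpine (20 μg/ml) or sodium orthovanadate (50 μM). Synergy defined as ≥2-dilution MIC reduction in presence of inhibitor.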

[25] = tested on: Streptococcus pneumoniae; experiment: Antibacterial activity against fluoroquinolone, dye-resistant Streptococcus pneumoniae M86 overexpressing patA, patB by standardized agar doubling dilution method; format: functional; procedure, shortened: as §2

| Compound | MIC [1] [µg/mL] | MIC [2] [µg/mL] | MIC [3] [µg/mL] | MIC [4] [µg/mL] | MIC [5] [µg/mL] | MIC [6] [µg/mL] | MIC [7] [µg/mL] | MIC [8] [µg/mL] | MIC [9] [µg/mL] | MIC [10] [µg/mL] | MIC [11] [µg/mL] | MIC [12] [µg/mL] | MIC [13] [µg/mL] | MIC [14] [µg/mL] | MIC [15] [µg/mL] | MIC [16] [µg/mL] | MIC [17] [µg/mL] | MIC [18] [µg/mL] | MIC [19] [µg/mL] | MIC90 [19] [µg/mL] | other results |
| --- | --- | --- | --- | --- | --- | --- | --- | --- | --- | --- | --- | --- | --- | --- | --- | --- | --- | --- | --- | --- | --- |
| O=C(O)c1cn(C2CC2)c2cc(N3CCNCC3)c(F)cc2c1=O [CIPROFLOXACIN] | 8 | 16 | 8 | 16 | 1 | 1 | 32 | 1 | 4 (≈ 12.1 µM) | 8 | 0.12 | 8 | 8 | 4 | 1 (≈ 3.02 µM) | 0.12 | 8 | 1 | 0.25 (≈ 0.754 µM) | 0.25 (≈ 0.754 µM) | MIC [20]: 4 µg/mL; MIC [21]: 16 µg/mL; MIC [22]: 1 µg/mL; MIC [23]: 1 µg/mL; MIC [24]: 64 µg/mL; MIC [25]: 2 µg/mL (≈ 6.04 µM) |
| CC[n+]1c(-c2ccccc2)c2cc(N)ccc2c2ccc(N)cc21.[Br-] [HOMIDIUM BROMIDE] | 0.25 | 1 | 0.5 | 0.5 | 0.5 | 1 | 1 | 0.12 | 0.5 | 2 | 0.5 | 0.5 | 0.25 | 8 | 0.5 | 0.5 | 0.5 | 4 | 16 | 16 | MIC [20]: 0.5 µg/mL; MIC [21]: 0.5 µg/mL; MIC [22]: 0.5 µg/mL; MIC [23]: 0.5 µg/mL; MIC [24]: 4 µg/mL; MIC [25]: 4 µg/mL |

Source: ChEMBL document CHEMBL1687824, “Overexpression of patA and patB, which encode ABC transporters, is associated with fluoroquinolone resistance in clinical isolates of Streptococcus pneumoniae” (2011)
